# SIRT5 block: SIRT5 desuccinylase inhibitors, primary screen, biochemical, fluorescence imaging, single point, set 5; Purified SirT5, succinyl-peptide AMC, trypsin-coupled fluorescence; AID 652115, 2013; 330,000 compounds, 1.1% hits; inhibition, % at 15 µM; in the data active means inhibition above about 15%; inconclusive means no clear call, values can overlap the other calls
# Target sequence (Q9NXA8 whole entry, looked up): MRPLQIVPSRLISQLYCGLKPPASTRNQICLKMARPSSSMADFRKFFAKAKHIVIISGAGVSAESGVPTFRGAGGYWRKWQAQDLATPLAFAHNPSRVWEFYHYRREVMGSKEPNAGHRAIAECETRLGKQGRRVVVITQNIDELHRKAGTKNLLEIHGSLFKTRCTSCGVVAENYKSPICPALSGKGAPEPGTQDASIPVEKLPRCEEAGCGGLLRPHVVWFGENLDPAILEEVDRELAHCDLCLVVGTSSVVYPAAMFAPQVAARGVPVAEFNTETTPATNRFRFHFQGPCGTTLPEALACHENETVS
# S100A4 MyoIIA: inhibitors of S100A4-myosin IIA peptide binding, primary screen, biochemical, fluorescence polarization, TAMRA-MyoIIA peptide | Protein S100-A4 (Homo sapiens), P26447 | inhibition, % at 10.7 µM | 360,000 compounds, 0.14% hits | AID 652163, 2013;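 active means mean inhibition of at least 70% across replicates, with every replicate also reaching that level; inconclusive means mean inhibition reaches 70% but some replicates fall short; inactive means mean inhibition below 70%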
# Target sequence (P26447 whole entry, looked up): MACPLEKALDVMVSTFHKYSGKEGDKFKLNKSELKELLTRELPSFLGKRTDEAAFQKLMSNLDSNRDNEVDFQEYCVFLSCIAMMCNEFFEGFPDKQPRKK
#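 Test system: S100A4 monomer protein; Medium: HEPES pH 7.2 with CaCl2, KCl, NaCl, DTT, Triton; Probe or stimulus: TAMRA-labelled myosin IIA heavy-chain peptide probe, 5 nM; Doses: one dose per compound; Times: polarization read 5 min after assay mix addition, stable 5–60 min; Benchmarks: neutral control DMSO, positive control TFP.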
# CRFR2-BP antag: antagonists of CRF-BP/CRF-R2 complex, primary screen, cell-based, HEK293, calcium dye fluorescence, uHTS; 350,000 compounds, 0.59% hits; AID 588475, 2011; inhibition, % at 11.8 µM; CRF-induced calcium fluorescence;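 active means inhibition of the ligand-induced calcium signal above about 50% at the single tested concentration, limit read from the data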
# PKA-R2B activ: activators of PKA-R2B holoenzyme, primary screen, biochemical, fluorescence polarization, Cy5-IP20, human; 340,000 compounds, 0.079% hits; PKA-R2B holoenzyme dissociation; R2B truncated from residue 108, S112A mutant; 0% DMSO only, 100% 113 µM cGMP; activation, % at 11.4 µM;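 active means activation above a cutoff set at the mean over all compounds plus 3 SD, cut at about 18% in these data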;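 further: higher means more holoenzyme dissociation and a rise in polarization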
# PKA-R1A act: activators of PKA-R1A holoenzyme, primary screen, biochemical, fluorescence polarization, Cy5-IP20, bovine R1A, mouse PKAc; activation, % at 11.4 µM; 340,000 compounds, 0.083% hits; cAMP-dependent protein kinase type I-alpha regulatory subunit (Bos taurus) + …; PKA-R1A dissociation; scaled: DMSO 0%, 113 µM cGMP 100%; AID 504707, 2011;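 active means percent activation above the mean of all tested compounds plus 3 SD, cut at about 19% in these data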;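 further: higher means more PKAc released from R1A so a rise in polarization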
# Active calls of the source: *; ? = inconclusive; / = no result given. An excerpt weighted towards active compounds, which were near 1.5% of everything screened.
SMILES,SIRT5 block,S100A4 MyoIIA,CRFR2-BP antag,PKA-R2B activ,PKA-R1A act
COC(=O)c1ccc2c(c1)NC(=O)CS2,0.5,-1.4,1.0,-5.1,-1.3
COc1ccccc1C(=O)COC(=O)CN1C(=O)NC2(CCCC2)C1=O,0.6,93.2*,-3.5,-8.3,-3.9
COc1ccc(CNC(=O)CN2CCN(S(=O)(=O)c3c(C)c(C)cc(C)c3C)CC2)cc1OC,-1.5,2.1,10.7,-8.5,-2.8
COc1cc(N2C(=O)C=CC2=O)ccc1N1C(=O)C=CC1=O,/,3.6,62.8*,2.8,-2.0
Cc1c(C(=O)O)cccc1-n1c(C)cc(/C=N/Nc2ccc([N+](=O)[O-])cn2)c1C,15.6*,-4.6,-4.0,-2.5,4.2
Cc1ccc(S(=O)(=O)N/N=C/c2cc(Br)c(C)o2)cc1,/,/,9.2,-9.9,7.9
Cc1ccc(NC(=O)c2cccc(Oc3ccc([N+](=O)[O-])cc3)c2)c(C(=O)O)c1,6.6,-4.8,35.8,-4.8,1.5
C=CCN1Cc2ccccc2C[C@@]2(COC(c3ccc(OCCCO)cc3)=N2)C1=O,-1.9,7.3,/,/,/
CCCNC(=O)Nc1ccc2c(c1)OC[C@@H](C)N(CCC(F)(F)F)C[C@H](C)[C@@H](OC)CN(C)C2=O,7.0,13.9,/,/,/
CO[C@H](C(=O)N(C)C[C@@H]1OCc2ccccc2-c2c(n(C)c3ccccc23)C(=O)N([C@@H](C)CO)C[C@@H]1C)c1ccccc1,-4.0,1.0,/,/,/
CCCCC(=O)NNC(=O)c1c(O)c2ccccc2[nH]c1=O,15.8*,-1.7,-3.9,-8.4,1.6
COc1ccccc1N1CCN(C(=O)C(=O)c2cn(CC(=O)N3CCCC3)c3ccccc23)CC1,-0.1,-6.0,61.9*,-5.7,2.6
CN(C)CC(=O)N1CC(=O)N2[C@@H](CO)[C@H](c3ccc(/C=C/c4ccccc4)cc3)[C@@H]2C1,9.3,24.2,/,/,/
CCNc1nc(NCC)n2c(SCc3ccc(F)cc3)nnc2n1,/,/,51.0*,-5.7,-4.1
CN(C(=O)CCc1nc2ccccc2c(=O)[nH]1)C1CCS(=O)(=O)C1 (stereo not drawn),-0.9,-2.3,-1.2,-9.0,-10.2
CO[C@H]1CN(C)C(=O)c2cc(NS(=O)(=O)c3ccccc3C)ccc2OC[C@H](C)NC[C@H]1C,-3.3,-13.0,/,/,/
O=C(CN1CCC(c2nc3ccccc3s2)CC1)N1CCCCC1,37.5*,-5.7,6.9,-4.0,-3.1
CCC(CNc1cc(OC)cc2cccnc12)NC1CCCCC1 (stereo not drawn),2.8,139.9*,-9.9,2.3,1.2
CCCNC(=O)C[C@H]1C[C@@H]2c3cc(NC(=O)Nc4ccccc4F)ccc3O[C@@H]2[C@H](CO)O1,0.8,4.3,/,/,/
O=C1CN(S(=O)(=O)c2cccc(F)c2)C[C@@H]2[C@H](c3ccc(-c4ccccc4)cc3)[C@H](CO)N12,2.6,-8.7,/,/,/
COc1ccc(NC(=O)N(C)C[C@H]2Oc3cc(-c4cccc(C(=O)N(C)C)c4)ccc3S(=O)(=O)N([C@@H](C)CO)C[C@@H]2C)cc1,-2.4,0.5,/,/,/
C[C@H]1CN([C@@H](C)CO)C(=O)c2ccccc2-c2ccccc2CO[C@H]1CN(C)C(=O)Nc1ccccc1,-2.6,-1.9,/,/,/
CC(C)C(NS(=O)(=O)c1ccc2c(c1)oc(=O)n2C)C(=O)N1CCN(C2CCCCC2)CC1 (stereo not drawn),/,/,57.7*,-6.6,-2.5
CO[C@@H]1CN(C)C(=O)c2ccc(NC(C)=O)cc2OC[C@H](C)N(Cc2nccs2)C[C@H]1C,-2.6,47.9,/,/,/
O=C(N/N=C/c1ccccn1)c1cccs1,-1.3,5.0,62.0*,-0.8,-6.5
SMILES,SIRT5 block,S100A4 MyoIIA,CRFR2-BP antag,PKA-R2B activ,PKA-R1A act
CC(C)NC(=O)N[C@H]1CC[C@H](CCN)O[C@H]1CO,0.2,4.6,/,/,/
COc1ccc(S(=O)(=O)N2C[C@H](O)COC[C@H]3O[C@H](CC(=O)N[C@@H]4CCN(Cc5ccccc5)C4)CC[C@@H]32)cc1,8.1,25.6,/,/,/
O=C(Nc1ccc2c(c1)[C@H]1C[C@@H](CC(=O)N3CCOCC3)O[C@@H](CO)[C@H]1O2)NC1CCCC1,-0.6,1.8,/,/,/
COCC#Cc1ccc2c(c1)O[C@H](CN(C)S(=O)(=O)c1cccc(OC)c1)[C@@H](C)CN([C@H](C)CO)S2(=O)=O,1.9,5.3,/,/,/
O=C(Nc1ccccc1C(=O)N1CCOCC1)c1ccncc1,/,/,102.0*,0.6,-5.9
O=C(Nc1ccc(C(F)(F)F)cc1)N[C@H]1C=C[C@@H](CC(=O)N2CCCCC2)O[C@@H]1CO,5.4,127.9*,/,/,/
Cc1ccccc1S(=O)(=O)N1CC(=O)N2[C@@H](CO)[C@H](c3ccc(C#CCC4CCCC4)cc3)[C@@H]2C1,16.3*,-21.4,/,/,/
C[C@H](CO)N1C[C@H](C)[C@H](CN(C)C)Oc2ccc(NS(=O)(=O)c3cccs3)cc2CC1=O,-1.6,-5.0,/,/,/
O=C(O)c1ccc(N=NNc2cccc([N+](=O)[O-])c2)cc1,-3.1,-0.3,3.9,-1.1,-6.3
C[C@H]1CN([C@@H](C)CO)C(=O)Cc2cc(NC(=O)Nc3ccc(C(F)(F)F)cc3)ccc2O[C@H]1CN(C)Cc1ccc(C(=O)Nc2ccccc2N)cc1,20.4*,-0.7,/,/,/
COc1ccccc1NC(=O)N[C@@H]1CC[C@H](CCNS(=O)(=O)c2ccc(C)cc2)O[C@@H]1CO,-0.5,16.1,/,/,/
CCN(C1CCCCC1)S(=O)(=O)CCNC(=O)c1ccc(OC)cc1,/,-1.3,5.6,-1.9,2.2
COc1ccccc1-c1c(NC(=O)C(C)C)n(C)c2ccccc2c1=O,-2.1,2.9,105.7*,3.0,-8.6
CCOc1ccc(/C=N/NC(=O)c2ccccc2C)cc1CN1CC2CC(C1)c1cccc(=O)n1C2 (stereo not drawn),/,93.8*,-8.8,1.3,-9.7
CC(C)NC(=O)N1CCCCN2[C@H](CO)[C@H](c3ccc(C#CC4CC4)cc3)[C@H]2C1,-0.8,-3.5,/,/,/
O=C(CN1CCOCC1)NCC[C@@H]1CC[C@H](NC(=O)Nc2ccc(C(F)(F)F)cc2)[C@@H](CO)O1,2.4,-9.4,/,/,/
O=c1[nH][nH]cc1C=Nc1ccc(Cl)cc1,-2.8,-0.4,72.0*,0.0,-5.9
C[C@H]1CCCCO[C@H](CN(C)Cc2ccc(C(F)(F)F)cc2)[C@@H](C)CN([C@@H](C)CO)C(=O)c2cc(NC(=O)Nc3ccc4c(c3)OCO4)ccc2O1,4.7,153.3*,/,/,/
CN1CCC2(CC1)Nc1nc(SCc3ccc(Cl)cc3)nn1C1=C2CN(C)CC1,/,/,86.0*,1.2,0.3
CC(C)NC(=O)N(C)C[C@H]1Oc2ccc(NC(=O)CCCN(C)C)cc2C(=O)N([C@H](C)CO)C[C@H]1C,-1.3,111.2*,/,/,/
C[C@@H]1CN([C@H](C)CO)C(=O)c2cc(NS(=O)(=O)c3ccc(Cl)cc3)ccc2O[C@@H](C)CCCCO[C@H]1CN(C)Cc1ccc(Cl)c(Cl)c1,4.7,101.6*,/,/,/
C[C@@H]1CCCCO[C@@H](CN(C)CC2CCCCC2)[C@@H](C)CN([C@H](C)CO)C(=O)c2cc(NS(=O)(=O)c3cn(C)cn3)ccc2O1,3.4,132.6*,/,/,/

# Screening data deposited in PubChem BioAssay by several laboratories.
